The source made the active and inactive calls. No cut-off for these calls is given here.
Key:
[1] = Drug uptake in endoplasmic reticulum of human HaCaT cells at 1 uM after 6 hrs by ER-tracker dye-based fluorescence microscopy; format: ADME, cell-based
How it was run: (§1)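 Cells grown on glass coverslips were incubated with 1×10^-6 M photosensitizer for 6 h at 37 °C, washed twice in PBS and imaged live by fluorescence microscopy. Organelle probes (ER-Tracker, ex 374/em 430 nm; NBD-Golgi, ex 466/em 536 nm) were applied for 30 min at the supplier's concentrations, and their patterns were compared with the compound signal.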

[2] = Dark toxicity against human Hep2 cells assessed as cell survival at 3 uM incubated for 6 hrs measured after 24 hrs by MTT assay; format: cell-based, HEp-2; settings: read-out: Survival
How it was run: (§2)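 Cells (HaCaT and HeLa in DMEM, HEp-2 in RPMI, each with 10% FBS, at 37 °C and 5% CO2) were treated at 60–70% confluence. The compound was added from a 10^-3 M DMSO stock in medium with 1% FBS (final DMSO <0.5%) at 3·10^-6 to 2.5·10^-5 M and kept in the dark (6 h per table footnote, 18 h per methods). After 24 h, MTT at 50 µg/mL for 4 h, read at 542 nm as % of control OD.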

HEp-2 [3] = experiment: Induction of cell morphological changes in human Hep2 cells assessed as deep deformation of cell membrane at LD90 after 24 hrs by Hoechst 33258 staining-based phase contrast microscopy in presence of 1 to 2 J/Cm'2 UVA light; format: functional
HEp-2 [4] = experiment: Induction of cell morphological changes in human Hep2 cells assessed as cytoplasmic retraction at 3 to 5 uM after 24 hrs by Hoechst 33258 staining-based phase contrast microscopy in presence of UVA light; format: functional
HaCaT [5] = experiment: Phototoxicity against human HaCaT cells assessed as cell lethality at 3 to 250 uM incubated for 6 hrs followed by UV irradiation at 2 J/cm'2 measured after 24 hrs by MTT assay; format: cell-based
How it was run: (§3)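 Cultures at 60–70% confluence were loaded with the photosensitizer for 6 h in medium with 1% FBS and <0.5% DMSO. Medium was then replaced and cells were irradiated with UVA (300–400 nm, 15.9 W/m² at 10 cm), then washed and kept in complete medium for 24 h. Survival was read by MTT (50 µg/mL, 4 h, 542 nm) as % of untreated control OD.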

[6] = Induction of microtubule disruption in human Hep2 cells assessed as abnormality in chromosome distribution at LD50 after 24 hrs by immunofluorescence assay in presence of UVA light; format: cell-based; settings: HEp-2
HaCaT [7] = experiment: Induction of apoptotic morphological changes in human HaCaT cells at LD50 after 24 hrs by Hoechst 33258 staining-based fluorescence microscopy in presence of UVA light; format: cell-based
HEp-2 [8] = experiment: Induction of cell morphological changes in human Hep2 cells assessed as cell detachment from substrate at 3 to 5 uM after 24 hrs by Hoechst 33258 staining-based phase contrast microscopy in presence of UVA light; format: functional
HEp-2 [9] = experiment: Induction of microtubule disruption in human Hep2 cells assessed as increase in altered metaphase at LD50 after 24 hrs by immunofluorescence assay in presence of UVA light; format: cell-based
[10] = Drug uptake in golgi apparatus of human Hep2 cells at 1 uM after 6 hrs by NBD dye-based fluorescence microscopy; format: ADME, cell-based; settings: hep-2, 6 h; how it was run: as §1
[11] = Phototoxicity against human HaCaT cells incubated for 6 hrs followed by UV irradiation at 0.25 J/cm'2 measured after 24 hrs by MTT assay; format: cell-based; settings: read-out: LD50; how it was run: as §3
HeLa [12] = experiment: Phototoxicity against human HeLa cells assessed as appearance of rounded cells at LD50 after 24 hrs by acridine orange/ethidium bromide staining-based assay in presence of 0.25 to 0.5 J/cm'2 UVA light; format: functional, cell-based
How it was run: (§4)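 Cells (HaCaT, HeLa in DMEM; HEp-2 in RPMI; 10% FBS) at 60–70% confluence were incubated 6 h with 3·10^-6 M photosensitizer (DMSO stock diluted in medium with 1% FBS, final DMSO <0.5%). Medium was replaced and cells were given 0.25 J/cm² UVA (300–400 nm). 24 h later, cells were stained live with 50 µg/ml AO plus 50 µg/ml EtBr in PBS. Within 15 min, 200 cells per condition were scored as living, rounded, apoptotic or necrotic.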

HaCaT [13] = experiment: Phototoxicity against human HaCaT cells assessed as cell lethality at 3 to 250 uM incubated for 6 hrs followed by UV irradiation at 0.5 J/cm'2 measured after 24 hrs by MTT assay; format: cell-based; how it was run: as §3
HaCaT [14] = experiment: Phototoxicity against human HaCaT cells assessed as appearance of rounded cells at LD50 after 24 hrs by acridine orange/ethidium bromide staining-based assay in presence of 0.25 to 0.5 J/cm'2 UVA light; format: cell-based; how it was run: as §4
HaCaT [15] = experiment: Induction of cell morphological changes in human HaCaT cells assessed as appearance of apoptotic cells with membrane blebbing at 3 to 5 uM after 24 hrs by Hoechst 33258 staining-based phase contrast microscopy in presence of UVA light
HEp-2 [16] = experiment: Increase in mitotic nuclei level in human Hep2 cells at LD50 after 24 hrs by Hoechst 33258 staining-based fluorescence microscopy in presence of UVA light; format: functional, cell-based
HeLa [17] = experiment: Induction of cell morphological changes in human HeLa cells assessed as deep deformation of cell membrane at LD90 after 24 hrs by Hoechst 33258 staining-based phase contrast microscopy in presence of 1 to 2 J/Cm'2 UVA light; format: functional
HeLa [18] = experiment: Induction of cell morphological changes in human HeLa cells assessed as appearance of rounded cells at 3 to 5 uM after 24 hrs by Hoechst 33258 staining-based phase contrast microscopy in presence of UVA light; format: functional
[19] = Induction of microtubule disruption in human HaCaT cells assessed as increase in altered metaphase at LD50 after 24 hrs by immunofluorescence assay in presence of UVA light; format: cell-based
HEp-2 [20] = experiment: Induction of apoptosis in human Hep2 cells at LD50 after 24 hrs by acridine orange/ethidium bromide staining-based assay in presence of 0.25 to 0.5 J/cm'2 UVA light; format: functional, cell-based
HEp-2 [21] = experiment: Phototoxicity against human Hep2 cells assessed as appearance of rounded cells at LD50 after 24 hrs by acridine orange/ethidium bromide staining-based assay in presence of 0.25 to 0.5 J/cm'2 UVA light; format: functional, cell-based; how it was run: as §4
[22] = Dark toxicity against human HaCaT cells assessed as cell survival at 3 uM incubated for 6 hrs measured after 24 hrs by MTT assay; format: cell-based; settings: read-out: Survival; how it was run: as §2
HeLa [23] = experiment: Induction of microtubule disruption in human HeLa cells assessed as increase in mitotic index at LD50 after 24 hrs by immunofluorescence assay in presence of UVA light; format: cell-based
[24] = Dark toxicity against human Hep2 cells assessed as cell survival at 10 uM incubated for 6 hrs measured after 24 hrs by MTT assay; format: cell-based, HEp-2; settings: read-out: Survival; how it was run: as §2
[25] = Phototoxicity against human Hep2 cells assessed as cell lethality at 3 to 250 uM incubated for 6 hrs followed by UV irradiation at 2 J/cm'2 measured after 24 hrs by MTT assay; format: functional, HEp-2; how it was run: as §3
HEp-2 [26] = experiment: Induction of cell morphological changes in human Hep2 cells assessed as cellular stretching at 3 to 5 uM after 24 hrs by Hoechst 33258 staining-based phase contrast microscopy in presence of UVA light; format: functional

SMILES	Drug uptake [1]	viability at 6 h, 3 µM [2]	Activity (HEp-2 [3])	Activity (HEp-2 [4])	mortality (HaCaT [5])	Activity [6]	Activity (HaCaT [7])	Activity (HEp-2 [8])	Activity (HEp-2 [9])	Drug uptake [10]	CC50 at 24 h [11]	Activity (HeLa [12])	mortality (HaCaT [13])	Activity (HaCaT [14])	Activity (HaCaT [15])	Activity (HEp-2 [16])	Activity (HeLa [17])	Activity (HeLa [18])	Activity [19]	Activity (HEp-2 [20])	also measured
COc1cc(C#Cc2ccc(C#Cc3cc(OC)c(C#CCO[C@@H]4O[C@H](CO)[C@@H](O)[C@H](O)[C@H]4O)cc3OC)c(N(C)C)c2)c(OC)cc1C#CCO[C@@H]1O[C@H](CO)[C@@H](O)[C@H](O)[C@H]1O	Active	97.2%	Active	Active	> 50%	Active	Toxic	Active	Active	Active	3 µM	Active	> 50%	Toxic	Toxic	Active	Active	Active	Non-toxic	Active	Activity (HEp-2 [21]): Active; viability at 6 h, 3 µM [22]: 92.4%; Activity (HeLa [23]): Active; viability at 6 h, 10 µM [24]: 85.6%; mortality [25]: >50%; Activity (HEp-2 [26]): Active
COc1cc(C#Cc2ccc(C#CCO[C@@H]3O[C@H](CO)[C@@H](O)[C@H](O)[C@H]3O)cc2N(C)C)c(OC)cc1C#Cc1ccc(C#CCO[C@@H]2O[C@H](CO)[C@@H](O)[C@H](O)[C@H]2O)cc1N(C)C	Active	97.7%	Active	Active	> 50%	Active	Toxic	Active	Active	Active	3 µM	Active	> 50%	Toxic	Toxic	Active	Active	Active	Non-toxic	Active	Activity (HEp-2 [21]): Active; viability at 6 h, 3 µM [22]: 91.5%; Activity (HeLa [23]): Active; viability at 6 h, 10 µM [24]: 80.1%; mortality [25]: >50%; Activity (HEp-2 [26]): Active

— ChEMBL document CHEMBL3769305, “Glucose-functionalized amino-OPEs as biocompatible photosensitizers in PDT” (Eur J Med Chem, 2016)
